Assays:
[1] = target: T1, Glutamate receptor 1 (Homo sapiens, UniProt P42261); assay: (§1) Antagonist activity at human iGluA1 receptor flop isoform expressed in CHO-S cells coexpressing TARP gamma-8 and human EAAT3 assessed as inhibition of glutamate-induced increase in intracellular calcium levels after 2 mins followed by cyclothiazide/glutamate addition by fluo-4 AM dye based fluorescence imaging plate reader method; format: cell-based
Summary of the method: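 Transiently transfected CHO-S cells (human GluA1Q flop with TARP γ-8 and human EAAT3, DNA ratio 2:3), frozen, thawed, plated overnight at 37 °C; Fluo-4 AM loading 2 h at 22 °C. Compound added, then 2 min later glutamate (5 μM final); cyclothiazide (20 μM) plus glutamate (45 μM) 2 min after. FLIPR Ca2+ read; inhibition relative to 167 μM nonselective antagonist and buffer baseline; four-parameter logistic IC50; mean ± SEM, n ≥ 2.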

[2] = target: T1, Glutamate receptor 1; assay: as §1, with “gamma-2” for “gamma-8 and human EAAT3”; format: cell-based
[3] = target: T1, Glutamate receptor 1; assay: Antagonist activity at human iGluA1 receptor flip isoform expressed in CHO-S cells assessed as inhibition of glutamate-induced increase in intracellular calcium levels after 2 mins followed by cyclothiazide/glutamate addition by fluo-4 NW dye based fluorescence imaging plate reader method; format: cell-based
[4] = Clearance in rat; format: ADME, organism-based; conditions: in vivo
[5] = target: T2, Cytochrome P450 1A2 (Homo sapiens, UniProt P05177); assay: Inhibition of human CYP1A2; format: ADME
T2 sequence (P05177 whole entry): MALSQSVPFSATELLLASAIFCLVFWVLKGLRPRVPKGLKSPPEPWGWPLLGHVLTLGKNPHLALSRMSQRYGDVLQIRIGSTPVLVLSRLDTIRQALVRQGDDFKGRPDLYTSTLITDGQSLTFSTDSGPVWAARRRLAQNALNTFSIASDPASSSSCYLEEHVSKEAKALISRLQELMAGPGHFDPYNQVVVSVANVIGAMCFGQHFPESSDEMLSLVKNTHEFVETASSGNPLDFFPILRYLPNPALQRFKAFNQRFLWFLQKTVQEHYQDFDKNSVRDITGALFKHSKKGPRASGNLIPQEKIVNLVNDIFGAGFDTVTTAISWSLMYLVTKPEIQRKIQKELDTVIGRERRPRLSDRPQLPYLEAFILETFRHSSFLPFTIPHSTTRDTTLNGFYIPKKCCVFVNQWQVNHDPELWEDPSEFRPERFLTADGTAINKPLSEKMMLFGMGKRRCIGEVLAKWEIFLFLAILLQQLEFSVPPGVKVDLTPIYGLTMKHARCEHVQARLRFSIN

[6] = target: T2, Cytochrome P450 1A2; assay: Induction of CYP1A2 in human hepatocytes at 0.2 to 20 uM compared to omeprazole; format: ADME, cell-based, Hepatocyte
Summary of the method: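 Human hepatocytes treated over a concentration range; CYP1A2 fold induction expressed as percent of omeprazole; >30% taken as induction, <15% as none.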

[7] = target: T1, Glutamate receptor 1; assay: Antagonist activity at human iGluA1 receptor flop isoform expressed in CHO-S cells coexpressing TARP gamma-3 assessed as inhibition of glutamate-induced increase in intracellular calcium levels after 2 mins followed by cyclothiazide/glutamate addition by fluorescence imaging plate reader method; format: cell-based
Summary of the method: (§2)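 Human GluA1 flop transiently co-expressed with the TARP subtype in CHO-S cells. Frozen cells were thawed, plated at 50,000 cells/well and cultured overnight at 37 °C. Buffer was HBSS with 20 mM HEPES pH 7.4, 2.5 mM probenecid and 4 mM CaCl2. Compound was added, then cyclothiazide (20 μM final) plus glutamate (45 μM final). FLIPR Ca2+ read, normalised to full antagonist block and buffer baseline. Four-parameter IC50; mean ± SEM, n ≥ 2.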

[8] = target: T1, Glutamate receptor 1; assay: Antagonist activity at human iGluA1 receptor flop isoform expressed in CHO-S cells coexpressing TARP gamma-4 assessed as inhibition of glutamate-induced increase in intracellular calcium levels after 2 mins followed by cyclothiazide/glutamate addition by fluorescence imaging plate reader method; format: cell-based; summary of the method: as §2
[9] = system: UGT; assay: Drug metabolism assessed as UGT-mediated compound glucuronidation in human liver microsomes; format: ADME; conditions: read-out: Drug metabolism
Summary of the method: (§3)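 Microsomes incubated with appropriate cofactors for UGT; percent metabolism, n = 1.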

[10] = system: UGT; assay: Drug metabolism assessed as UGT-mediated compound glucuronidation in rat liver microsomes; format: ADME; conditions: read-out: Drug metabolism; summary of the method: as §3
[11] = system: Hepatocyte; assay: Drug metabolism in human hepatocytes assessed as sulfation by LC/MS/MS analysis; format: ADME, cell-based
[12] = system: Hepatocyte; assay: Drug metabolism in rat hepatocytes assessed as glucuronidation by LC/MS/MS analysis; format: ADME, cell-based
[13] = Cmax in rat plasma at 30 mg/kg, po measured on day 1; format: ADME, organism-based; set-up: dose 30 mg/kg, route oral
[14] = Cmax in rat plasma at 30 mg/kg, po measured on day 4; format: ADME, organism-based; set-up: dose 30 mg/kg, route oral
Summary of the method: (§4)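 Rats dosed orally at 30 mg/kg for 4 days; plasma Cmax and AUC determined.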

[15] = AUC in rat plasma at 30 mg/kg, po measured on day 1; format: ADME, organism-based
[16] = AUC in rat plasma at 30 mg/kg, po measured on day 4; format: ADME, organism-based; summary of the method: as §4
[17] = system: Hepatocyte; assay: Drug metabolism in human hepatocytes assessed as oxidative metabolite formation; format: ADME, cell-based
[18] = system: Hepatocyte; assay: Drug metabolism in rat hepatocytes assessed as oxidative metabolite formation; format: ADME, cell-based
[19] = system: Hepatocyte; assay: Drug metabolism in human hepatocytes assessed as glucuronidation; format: ADME, cell-based
[20] = system: Hepatocyte; assay: Drug metabolism in rat hepatocytes assessed as glucuronidation; format: ADME, cell-based
[21] = system: Rattus norvegicus; assay: Anticonvulsant activity in po dosed Sprague-Dawley rat assessed as inhibition of pentylenetetrazole-induced clonic convulsions administered 30 mins prior to PTZ dosing measured over 30 mins; format: functional
[22] = system: Rattus norvegicus; assay: Toxicity in Sprague-Dawley rat assessed as motor impairment at 30 mg/kg, po by inverted screen test; format: organism-based; conditions: in vivo
Summary of the method: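 Oral dosing in rats, then inverted screen motor-function score. Plasma exposure measured. Mean ± SEM of ≥4 rats/group, compared with vehicle control.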

[23] = system: Rattus norvegicus; assay: Protective index, ratio of TD50 for motor impairment to ED50 for inhibition of pentylenetetrazole-induced clonic convulsions in po dosed Sprague-Dawley rat
Summary of the method: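 PI = inverted screen TD50 divided by PTZ ED50. For the ED50, rats were dosed orally 30 min before PTZ (35 mg/kg, sc), with n = 10 per group. Read-out was % block of clonic convulsions; ED50 given with 95% confidence limits.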

T1 sequence (P42261 whole entry, canonical isoform): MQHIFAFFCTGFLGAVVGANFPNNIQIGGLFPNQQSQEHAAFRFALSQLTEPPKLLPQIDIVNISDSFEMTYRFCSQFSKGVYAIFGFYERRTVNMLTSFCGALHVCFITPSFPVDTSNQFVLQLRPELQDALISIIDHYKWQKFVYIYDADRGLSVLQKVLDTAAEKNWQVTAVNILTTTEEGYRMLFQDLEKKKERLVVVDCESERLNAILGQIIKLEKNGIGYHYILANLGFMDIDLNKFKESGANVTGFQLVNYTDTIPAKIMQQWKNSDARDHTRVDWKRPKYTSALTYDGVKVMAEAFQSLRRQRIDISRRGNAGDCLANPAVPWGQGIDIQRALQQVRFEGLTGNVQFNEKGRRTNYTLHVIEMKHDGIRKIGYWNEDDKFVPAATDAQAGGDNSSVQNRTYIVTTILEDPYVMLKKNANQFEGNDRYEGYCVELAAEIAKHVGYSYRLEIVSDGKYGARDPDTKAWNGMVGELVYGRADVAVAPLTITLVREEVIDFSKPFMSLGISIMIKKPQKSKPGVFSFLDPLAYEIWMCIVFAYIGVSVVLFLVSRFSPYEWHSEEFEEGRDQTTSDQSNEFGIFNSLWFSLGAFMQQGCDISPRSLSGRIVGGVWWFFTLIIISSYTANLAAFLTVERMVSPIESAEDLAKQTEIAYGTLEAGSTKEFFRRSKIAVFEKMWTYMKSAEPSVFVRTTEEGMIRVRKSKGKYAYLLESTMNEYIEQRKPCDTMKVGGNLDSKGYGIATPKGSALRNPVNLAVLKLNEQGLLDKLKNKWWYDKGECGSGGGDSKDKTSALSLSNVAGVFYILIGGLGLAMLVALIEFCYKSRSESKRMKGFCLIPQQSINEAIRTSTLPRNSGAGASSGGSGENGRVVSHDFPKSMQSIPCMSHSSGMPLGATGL

Row | Structure (SMILES) | IC50 [1] | IC50 [2] | IC50 [3] | clearance [4] | IC50 [5] | further results
1 | C[C@@H](c1ccc2[nH]c(=O)sc2c1)c1ccn(-c2ccccn2)n1 | 50.9 nM | 83.3 µM | 9.26 µM | 99 mL/min/kg | > 10000 nM | Activity [6]: < 15%
2 | C[C@H](c1ccc2[nH]c(=O)sc2c1)c1ccn(-c2ccccn2)n1 | 615 nM | 83.3 µM | 9.26 µM | 144 mL/min/kg | 4670 nM | Activity [6]: < 15%
3 | CN(c1ccc(O)cc1)c1nc(-c2ccccn2)cs1 | 2970 nM | > 83.3 µM | > 83.3 µM | 234 mL/min/kg |  | IC50 [7]: > 83300 nM; IC50 [8]: > 83300 nM; metabolised [9]: 33%; metabolised [10]: 99%; Drug metabolism [11]: metabolite_detected; Drug metabolism [12]: metabolite_detected
4 | C[C@@H](c1ccc2[nH]c(=O)sc2c1)c1ccn(-c2ccc(CCC(C)(C)O)cn2)n1 | 160 nM | 9.26 µM | 9.26 µM | 6 mL/min/kg |  | 
5 | C[C@@H](c1ccc2[nH]c(=O)sc2c1)c1ccn(-c2ccc(CCO)cn2)n1 | 61.6 nM | 25.7 µM | 83.3 µM | 16.3 mL/min/kg |  | 
6 | CN(c1ccc2[nH]ncc2c1)c1nc(-c2ccccn2)cs1 | 147 nM | > 83.3 µM | > 83.3 µM | 71.5 mL/min/kg | 222 nM | Cmax [13]: 3740 ng/mL; Cmax [14]: 1930 ng/mL; AUC [15]: 52300 ng·h/mL; AUC [16]: 3150 ng·h/mL
7 | CN(c1ccc2[nH]ncc2c1)c1ccn(-c2ccccn2)n1 | 353 nM | > 83.3 µM | > 83.3 µM | 61.3 mL/min/kg | 230 nM | 
8 | CN(c1ccc2[nH]c(=O)sc2c1)c1nc(-c2ccccn2)cs1 | 70 nM | > 83.3 µM | > 83.3 µM | 96.6 mL/min/kg | 360 nM | 
9 | C[C@H](c1ccc2[nH]c(=O)sc2c1)c1ccn(-c2ccc(OCCO)cn2)n1 | 1790 nM | 9.26 µM | 9.26 µM |  |  | 
10 | CC(c1ccc2[nH]c(=O)sc2c1)c1ccn(-c2ccccn2)n1 (racemic) | 122 nM | 83.3 µM | 83.3 µM | 115 mL/min/kg | 8680 nM | Activity [6]: < 15%; Drug metabolism [17]: metabolite_detected; Drug metabolism [18]: metabolite_detected; Drug metabolism [19]: metabolite_detected; Drug metabolism [20]: metabolite_detected
11 | CCOCCN(c1ccc2[nH]c(=O)sc2c1)c1nc(-c2ccccn2)cs1 | 22 nM |  |  |  |  | 
12 | C[C@H](c1ccc2[nH]c(=O)sc2c1)c1ccn(-c2ccc(CCO)cn2)n1 | 2820 nM | 9.26 µM | 9.26 µM |  |  | 
13 | N#Cc1ccccc1-c1cc(-c2ccccn2)cn(-c2ccccc2)c1=O [PERAMPANEL] | 1180 nM | 0.485 µM | 6.51 µM |  |  | IC50 [7]: 243 nM; IC50 [8]: 623 nM; ED50 [21]: 10.6 mg/kg; Activity [22]: Toxic; Ratio TD50/ED50 [23]: 0.4
14 | Cn1ccc(CN(c2ccc3[nH]ncc3c2)c2nc(-c3ccccn3)cs2)n1 | 53.9 nM | 83.3 µM | 83.3 µM |  | > 10000 nM | Activity [6]: < 15%
15 | C[C@@H](c1ccc2[nH]c(=O)sc2c1)c1ccn(-c2ccc(F)cn2)n1 | 53.6 nM | 83.3 µM | 83.3 µM | 42.2 mL/min/kg |  | 

— ChEMBL document CHEMBL3822422, “Discovery of the First α-Amino-3-hydroxy-5-methyl-4-isoxazolepropionic Acid (AMPA) Receptor Antagonist Dependent upon Transmembrane AMPA Receptor Regulatory Protein (TARP) γ-8” (J Med Chem, 2016)
